# Ba/F3 V617F tox = lowers viability of Ba/F3 cells expressing EpoR and JAK2V617F; AID 1446; ATP luminescence; 220,000 tested, 1.1% active; inhibition, % at 5.6 µM;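 active = inhibition above the campaign mean plus 3 SD over all tested compounds, cut at about 24% in these data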;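 also: cytokine-independent growth of Ba/F3 cells driven by EpoR plus mutant JAK2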
# L major viab = Leishmania major promastigote growth inhibition | 200,000 tested, 9% active | AID 1063 | inhibition, % at 10 µM | Leishmania major promastigotes, resazurin fluorescence viability; in the data active = inhibition above about 50%;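 also: promastigotes grown with compound for 44 hours at 28 °C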
# bCat nuc transl = alters nuclear translocation of beta-catenin in HeLa cells; immunofluorescence imaging; nuclear translocation activity, % at 5 µM; 190,000 tested, 0.3% active; AID 1665;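 active = nuclear translocation activity above 50% at 5 µM, with a well cell count of 50 or more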;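 also: per-cell ratio of nuclear to cytoplasmic median beta-catenin stain intensity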
#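 System: HeLa cells, endogenous beta-catenin; compound dosing: 5 µM primary single dose, 0.1% DMSO, 0.02–20 µM confirmation series; incubation: 24 h compound exposure at 37°C, 5% CO2; signal: beta-catenin immunofluorescence imaging with DAPI; evaluation: % activation, nuclear-to-cytoplasmic median beta-catenin signal ratio per cell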
# APP 5UTR inh = APP translation inhibition; SH-SY5Y APP 5'UTR-luciferase reporter, luminescence; inhibition, % at 2 µM; 190,000 tested, 0.82% active;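 active = inhibition above a set limit, derived from the sample mean plus 3 SD, cut at about 45% in these data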
# BaF3 tox = counter-screen for JAK2V617F inhibitors: parental Ba/F3 viability inhibitors. 220,000 tested, 1.1% active. inhibition, % at 5.6 µM. AID 1486. CellTiter-Glo ATP luminescence;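 active = inhibition above a per-campaign cutoff, the mean inhibition of all tested compounds plus 3 SD, cut at about 27% in these data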
# MT stabilizer = stabilizes microtubules in HeLa cells. 200,000 tested, 0.83% active. HeLa tubulin immunostaining HCS, 24 h; share of cells brighter than vehicle mean+2SD. % tubulin-high responders, % at 10 µM;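 active = plate Z-score above 3 for both tubulin-high and condensed-nucleus cell shares, with cell loss under 80%, at 10 µM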;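 also: anti alpha tubulin signal scored within the nucleus-defined area of each cell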
# A number is an active result; – = inactive; · = no result given. An excerpt weighted towards active compounds, which were near 9.6% of everything screened.
SMILES,Ba/F3 V617F tox,L major viab,bCat nuc transl,APP 5UTR inh,BaF3 tox,MT stabilizer
COc1ccccc1OCCCCCCN1CCOCC1,–,89,–,–,–,–
CCOC(=O)C(C)Oc1cccc2c(=O)n(CC(=O)NCCc3ccccc3)ccc12 (centres undefined),–,·,–,·,–,·
O=[N+]([O-])c1cccc(-c2nc(NCc3ccccc3)c3ccccc3n2)c1,–,58.4,–,–,–,–
O=C(Cn1cnc2ccc(Br)cc2c1=O)c1cccs1,–,–,·,–,–,–
COc1cc(CNc2ccc(O)cc2)cc(Br)c1OCc1ccccc1F,–,–,–,–,–,–
CCC(C)(C)c1ccc(OCCCC[n+]2ccccc2)c(C(C)(C)CC)c1,100,100,·,–,85,–
CNC(=O)/C(=C\c1ccc2c(c1)OCO2)NC(=O)c1ccc(Br)cc1,–,–,–,–,–,–
CCC1CSC(Nc2ccc(C(=O)/C=C/c3ccc(Oc4ccccc4)cc3)cc2)=N1 (centres undefined),–,58.6,–,–,–,–
CS(=O)(=O)N1CCN(c2ccc([N+](=O)[O-])c(NCc3ccc(Cl)cc3)c2)CC1,–,–,–,–,–,–
Cc1ccc(Nc2nnc(SCC(=O)Nc3ccc(S(=O)(=O)N4CCOCC4)cc3)s2)cc1,–,–,–,–,–,–
CC1CCN(c2nc(CN3CCCCC3)nc3scc(-c4ccccc4)c23)CC1,–,91,–,–,–,–
CC(Sc1ncnc2ccccc12)C(=O)Nc1ccc2c(c1)OCO2 (centres undefined),–,80.4,–,–,–,–
Cc1cc(C)c2cc(C(=O)Nc3ccccc3)[nH]c2c1,–,·,–,·,–,·
COc1ccc(OC)c(-c2nc3cc4ccccc4cc3nc2-c2ccccc2)c1,–,–,–,–,–,–
COc1ccc(CN2CCN(c3cccc(C)c3C)CC2)cc1OC,–,81,·,–,–,–
CCCC(=O)NC(=S)Nc1ccc(N2CCOCC2)c(Cl)c1,–,60,–,–,–,–
COc1ccc(CCN=C(N)NS(=O)(=O)c2ccc(OC)cc2)cc1,–,–,–,–,–,–
CCOC(=O)C1(C)C=C(Nc2ccc(NC(C)=O)cc2)C(=O)N1c1ccc(NC(C)=O)cc1 (centres undefined),–,·,–,·,–,·
COC(=O)c1c(NC(=O)COC(=O)c2ccc(O)cc2)sc2c1CCCCC2,–,–,–,–,–,–
COCCN1C(=O)CS/C1=C(/C#N)C(=O)NCc1ccco1,–,–,–,–,–,–
COc1cc(/C=C/C(=O)c2ccc(C)c([N+](=O)[O-])c2)cc(OC)c1O,–,79.4,–,–,–,–
CCOc1ccc(CCNC(=O)Cn2cccc2C(=O)c2ccccc2C)cc1OCC,–,60.7,–,–,–,–
CCc1ccc2[nH]c(=O)c(C(c3nnnn3Cc3ccc(OC)cc3)N3CCOCC3)cc2c1 (centres undefined),–,–,–,–,–,–
Cn1c(=O)oc2cc(S(=O)(=O)NCCC(=O)N3CC=C(c4ccccc4)CC3)ccc21,–,–,–,–,–,–
c1ccc2sc(Sc3ncnc4sccc34)nc2c1,–,69,·,–,–,–
SMILES,Ba/F3 V617F tox,L major viab,bCat nuc transl,APP 5UTR inh,BaF3 tox,MT stabilizer
COC(=O)c1cc(Br)ccc1NC(=O)Nc1ccccc1,–,–,–,–,–,–
Cc1noc(C)c1CS(=O)(=O)c1ccc([N+](=O)[O-])cc1,–,–,–,–,–,–
CCn1ccnc1CN(C)Cc1cn(-c2cc(C)ccc2C)nc1-c1ccccc1,–,93.0,–,–,–,–
Cn1c(N)c(C(=O)Nc2c(Cl)cccc2Cl)sc1=S,–,·,–,·,–,·
O=C1Nc2cc3c(cc2Sc2ccccc21)OCCO3,–,–,–,–,–,–
CC(=O)N/C(=N\OCc1ccc(Br)cc1)c1nonc1NC(C)=O,–,–,–,–,–,–
COc1ccc(NC(=O)Nc2nc3c(s2)CCCC3)cc1,–,54,–,–,–,–
CC1=CSC2=NC(=O)/C(=C\c3cccn3-c3ccc([N+](=O)[O-])cc3)C(=N)N12,–,60,–,–,–,–
O=C1NC[C@@H](Cc2cccc3ccccc23)N(CCc2cc(C(F)(F)F)cc(C(F)(F)F)c2)C1=O,·,·,–,·,·,·
CC(C1CC2CCC1C2)n1c(-c2ccco2)n[nH]c1=S (centres undefined),–,–,–,53.8,–,–
O=C(NCc1nc2ccccc2[nH]1)C1=C[C@@H](C2CCCCC2)C[C@@H](OCc2ccc(CO)cc2)O1,–,74,–,–,–,–
CC1(C)Cc2c(c(-c3ccccc3)nc(N3CCOCC3)c2C(N)=O)CO1,–,–,·,66,–,–
CC(C)CC(C(=O)NC1CCCC1)N(Cc1ccc2c(c1)OCO2)C(=O)c1snc(C(N)=O)c1N (centres undefined),–,–,–,–,–,–
CCN(c1ccccc1)S(=O)(=O)c1ccc(Cl)c(C(=O)OCC(=O)c2[nH]c(C)c(C(C)=O)c2C)c1,–,53.1,–,–,–,–
N#Cc1cc2c(=O)n3ccccc3nc2n(-c2ccccc2Cl)c1=O,–,–,–,–,–,–
CCCC(C)NC(=O)c1cc(C(=O)OC)cc([N+](=O)[O-])c1 (centres undefined),–,–,–,–,–,–
CC1CCCC(C)N1C(=O)Cn1c(=O)sc2ccccc21 (centres undefined),·,–,–,–,·,–
Cc1cc2oc(=O)cc(CN3CCN(S(=O)(=O)/C=C/c4ccccc4)CC3)c2cc1C,–,96,–,–,–,–
COc1ccc(/C=C/C(O)=C2/C(=O)N(C)C3(C)CC2c2ccccc2O3)cc1 (centres undefined),–,80,–,–,–,–
COc1ccc(/C=N/NC(=O)COc2ccccc2-c2ccccc2)cc1,76,–,142,96,76,–
O=c1ccn(Cc2ccccc2)cc1,·,·,–,·,·,·
Cc1ccc(Sc2ncccc2C(=O)O)cc1C,–,59,–,–,–,–
CCOc1cc(C2C3=C(CC(C)(C)CC3=O)Nc3n[nH]c(C)c32)ccc1O (centres undefined),–,–,–,–,–,–
O=C(CCN1C(=O)/C(=C\c2ccccc2Cl)SC1=S)N1CCN(c2ccccc2)CC1,–,91,–,–,–,–
CCc1cccc(CC)c1NC(=O)COC(=O)CC1c2ccccc2CCN1S(=O)(=O)c1ccc(F)cc1 (centres undefined),–,97.8,–,–,–,–
SMILES,Ba/F3 V617F tox,L major viab,bCat nuc transl,APP 5UTR inh,BaF3 tox,MT stabilizer
c1ccc(-c2nc(N3CCOCC3)c3ccccc3n2)nc1,–,99,–,–,–,–
CC1(C)CC(N2CCCC2)=CC(=[N+]2CCCCC2)C1,82.2,99.8,–,–,66.8,–
Cc1ccc(/C=N/NC(=O)c2cccc([N+](=O)[O-])c2)o1,–,–,–,62,–,–
Cc1cccc(N2CCN(C(=O)c3ccc(NS(=O)(=O)c4c(C)noc4C)cc3)CC2)c1C,–,97.4,–,–,–,–
Cc1ccc(S(=O)(=O)N(C)CCCC(=O)N2CCN(C=O)CC2)cc1,–,–,–,–,–,–
Cc1cccc(N(CC(=O)NCCSc2ccccn2)S(=O)(=O)c2ccccc2)c1,–,57.1,–,–,–,–
O=C(NCc1ccncc1)c1ccc(Cl)c(S(=O)(=O)N2CCCCC2)c1,–,–,–,–,–,–
O=C(/C=C/c1ccc(-c2ccc(F)cc2)o1)N1CCCC1,–,–,–,–,–,–

# Assay outcomes as filed in PubChem BioAssay.
